Screens as filed in PubChem.
In the library only some 2.1% were active in any assay of this set; here they are far more common.
cardiac RTF act: cardiac RTF calcium sensitization; IANBD-labeled TnC RTF fluorescence at EC20 calcium; 0% EC20 calcium, 100% full calcium; activation, % at 7.2 µM; hit rate 0.24% among 340,000;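 active = activation above the mean over all tested compounds plus 3 SD, cut at about 30% in these data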;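 also: rise in fluorescence read as greater calcium sensitivity of cardiac thin filaments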
SUMO Mot1 rescue: blocks SUMOylation pathway, rescuing yeast Mot1-301 growth. hit rate 1% among 320,000. growth rescue, % at 18.8 µM. AID 2716. S. cerevisiae Mot1-301 growth rescue, ATP luminescence, 38.5C; percent above DMSO median, 100 means doubled;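 active = every valid replicate shows activation above 250% relative to neutral control wells; inactive = the rest, any valid replicate at or below 250%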;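 also: OY570 slx delta 5 strain wells were the positive control but not used for scaling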
Cardiac RTF inh: cardiac RTF calcium desensitization. P19429+P45379. IANBD-labeled cardiac RTF, Ca2+ fluorescence. inhibition, % at 7.15 µM. hit rate 0.12% among 340,000. AID 493244;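 active = inhibition above the mean inhibition of all tested compounds plus 3 SD, cut at about 17% in these data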;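 also: assay run at fixed EC70 calcium of 1.6 mM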
Efflux pump inh: inhibitors of Candida antifungal efflux pumps expressed in yeast | AID 485275 | inhibition, % at 10 µM | hit rate 0.44% among 330,000 | S. cerevisiae Candida pump triplex, Nile Red efflux;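 active = plate passing quality check with inhibition over a set limit, or well fluorescence over plate mean plus 4 SD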;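 also: Nile Red retained in pooled yeast measured as flow cytometry median fluorescence; 0% = buffer negative control and 100% = Enniatin B positive control; higher means more Nile Red kept so more efflux inhibition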
UCH37 DUB inh: blocks the human deubiquitinase UCH37; purified proteasome/UCH37, Ub-AMC cleavage fluorescence; Q9Y5K5; hit rate 0.33% among 330,000; AID 588478; inhibition, % (no concentration beside the values);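 active = mean inhibition over replicate wells above about 20%, limit read from the data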;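 also: 0% = compound-free wells with enzyme and 100% = wells lacking proteasome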
Target sequence (Q9Y5K5 whole entry, looked up): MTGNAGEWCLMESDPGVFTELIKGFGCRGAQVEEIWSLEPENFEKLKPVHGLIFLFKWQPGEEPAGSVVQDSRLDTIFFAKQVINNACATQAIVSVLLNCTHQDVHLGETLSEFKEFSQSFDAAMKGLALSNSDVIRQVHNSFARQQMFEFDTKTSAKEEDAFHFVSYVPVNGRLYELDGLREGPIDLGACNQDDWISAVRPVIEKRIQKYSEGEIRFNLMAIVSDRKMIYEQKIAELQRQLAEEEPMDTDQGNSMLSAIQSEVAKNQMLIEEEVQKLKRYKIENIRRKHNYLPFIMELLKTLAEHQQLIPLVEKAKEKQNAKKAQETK
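Reagent: Ub-AMC substrate; assay system: Proteasome-associated human UCH37 deubiquitinase; controls: no-proteasome and no-compound wells; read-out: % inhibition of Ub-AMC cleavage fluorescence; timing: 30 min preincubation with enzyme, 25 min cleavage at room temperature; signal: AMC fluorescence from Ub-AMC cleavage, excitation 355 nm, emission 460 nm; buffer or medium: Tris-HCl pH 7.4 plus ovalbumin, ATP-MgCl2, DTT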
ARNT-TACC3 inh: ARNT/TACC3 interaction disruption; inhibition, % at 9.99 µM; hit rate 0.66% among 390,000; Q9Y6A5; AID 623870; AlphaScreen His-ARNT PAS-B/GST-TACC3 binding, luminescence; TACC3 fragment carries E629A point mutation;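 active = mean inhibition of replicates at least 50% and at least half of replicates each reaching 50%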;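 also: 0% = complete ARNT plus TACC3 wells and 100% = ARNT alone without TACC3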
Yeast Mot1 SUMO: SUMO pathway inhibitors in yeast Mot1-301 growth; shares compounds with SUMO Mot1 rescue; S. cerevisiae Mot1-301 galactose growth, ATP luminescence, 24 h; -100 = growth of slx-deleted rescue strain; growth activity, percent, % at 42 µM; 2,300 tested, under 10 active;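 active = Signal drops as the depositor expects, and the fitted half-maximal dose is no more than ten times the top valid tested dose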;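 also: more negative values mean stronger growth rescue toward the control strain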
* marks the source's active call; other numbers are inactive results; nt = not tested or not shown; + = active, no number.

SMILES	cardiac RTF act	SUMO Mot1 rescue	Cardiac RTF inh	Efflux pump inh	UCH37 DUB inh	ARNT-TACC3 inh	Yeast Mot1 SUMO
CC(=NNC(=O)c1ccc2c(c1)OCO2)c1cccc([N+](=O)[O-])c1	nt	nt	nt	nt	2	nt	nt
CC(=O)c1ccc2noc(-c3ccc(F)cc3)c2c1	11	+	-20	0	-29	12	-1
Cc1ccc(C(=O)/C=C/Nc2ccccc2C(N)=O)cc1	-2	481*	-1	0	nt	-1	0
Cc1ccc(C(=O)Nc2nnc(-c3ccco3)o2)cc1C	1	7	5	0	2	21	nt
CCOC(=O)C(C)C(C)=NNc1ccc([N+](=O)[O-])cc1[N+](=O)[O-] (centres undefined)	nt	nt	nt	nt	8	nt	nt
CNC(=S)NN=C(C)c1ccc(N2CCOCC2)cc1	nt	nt	nt	nt	-15	nt	nt
CC/C(=N\Nc1ccc([N+](=O)[O-])cc1)c1ccccc1	5	415*	1	0	nt	nt	0
COc1ccccc1C(=O)NCC(=O)NN=Cc1cccc(Cl)c1	nt	nt	nt	nt	1	nt	nt
CCN(CC(=O)N1CCCCCC1)S(=O)(=O)c1ccc(Cl)cc1	0	+	-2	0	1	1	0
CSc1cccc(N2C(=O)C3CCCN3C2=S)c1 (centres undefined)	0	802*	-11	0	nt	-1	1
CCOC(=O)c1cccc(NC(=O)C2CCCN(S(=O)(=O)c3c(C)n[nH]c3C)C2)c1 (centres undefined)	2	458*	-8	0	6	nt	1
Cc1ccc2[nH]c3c(c2c1)CN(C(=O)CN(C)CC1OCCO1)CC3	4	2	-14	0	2	4	nt
CN(C)c1ccnc2sc3c(NCC(O)CO)ncnc3c12 (centres undefined)	6	616*	-12	0	0	-1	0
Cc1cc(O)ccc1N/C=C1\CCCC1=O	4	4	4	0	17	nt	nt
COc1ccc(NC(=S)Nc2ccccc2OC)c(OC)c1	-2	476*	0	0	1	7	-1
Cc1c(C(=O)N2CCCC2)c(S(=O)(=O)Nc2cccc(Br)c2)c(C)n1C	3	709*	-12	0	2	-2	-1
CC(C)CN(C(=O)COC(=O)c1ccc2c(c1)OCO2)c1c(N)n(Cc2ccccc2)c(=O)[nH]c1=O	-8	710*	10	0	0	0	1
COc1cc([N+](=O)[O-])cc(C=NNC(=O)c2cccnc2)c1O	nt	nt	nt	nt	17	nt	nt
O=C(COC(=O)c1ccc(Br)o1)NCCCc1ccccc1	-4	-1	2	0	0	-3	nt
Cc1nc2ccccc2c(=O)n1N=Cc1cc(Br)ccc1O	nt	nt	nt	nt	3	nt	nt
COc1ccccc1CCNC(=O)C(=O)NCC1OCCN1S(=O)(=O)c1ccc(Br)cc1 (centres undefined)	-2	125	3	0	0	-5	nt
COC(=O)NN=Cc1cc(Cl)cc(Cl)c1OCc1ccccc1	nt	nt	nt	nt	3	nt	nt
O=c1nc(NN=C/C=C/c2ccccc2)cn[nH]1	nt	nt	nt	nt	-5	nt	nt
O=S(=O)(NCc1ccc(Cl)cc1)c1cnc[nH]1	4	+	-1	0	1	-5	1
Cc1ccc(NC(=O)NNC(=O)Cn2nc(-c3ccccc3)c(-c3ccccc3)c(C#N)c2=O)cc1	-1	364*	2	0	nt	0	0
Cc1cc(C(=O)N/N=C/c2ccccn2)n[nH]1	-3	1	-12	0	nt	nt	nt
CCN(CCn1cccn1)C(=O)C1CCC(=O)N(CCc2cccc(F)c2)C1 (centres undefined)	0	689*	-6	0	4	-3	0
Cc1nc(CSc2nnc3scc(-c4ccccc4)n23)cs1	1	+	-1	0	4	-12	1
CS(=O)(=O)N(CC(=O)N1CCCC1)c1cccc(Cl)c1Cl	-2	530*	-7	0	2	0	0
S=c1[nH]nc(-c2ccco2)n1N=Cc1cccc(Cl)c1Cl	nt	nt	nt	nt	4	nt	nt
